Each block holds one compound with its values, some of them ahead of it. Calls of active or inactive are those of the source. The rule behind the calls is not given here.
Legend:
[1] = Selectivity index, ratio of IC50 for human OKF-6/TERT cells to IC50 for human HEp-2 cells after 48 hrs by MTT assay; format: toxicity; conditions: OKF-6/TERT cells versus HEp-2 cells
In short: (§1)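 Selectivity index at 48 h is the ratio of the OKF-6/TERT IC50 to the tumour-line IC50. Each IC50 comes from a sigmoidal, variable-slope dose–response curve of the MTT viability assay (1 × 10^4 cells per well, 48 h exposure, absorbance at 570 nm).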

[2] = Selectivity index, ratio of IC50 for human OKF-6/TERT cells to IC50 for human SCC-15 cells after 48 hrs by MTT assay; format: toxicity; conditions: OKF-6/TERT cells versus SCC-15 cells; in short: as §1
HEp-2 [3] = experiment: Cytotoxicity against human HEp-2 cells assessed as reduction in cell viability measured after 48 hrs by MTT assay; format: functional, cell-based; conditions: HEp-2, 48 h
In short: (§2)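 Cells seeded at 1 × 10^4 per well and left 24 h, then exposed to increasing concentrations for 24, 48 or 72 h. After two PBS washes, 0.5 mg/mL MTT applied for 2 h. Formazan dissolved in DMSO and absorbance read at 570 nm. IC50 taken from a variable-slope dose–response curve.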

CAL-27 [4] = experiment: Cytotoxicity against human CAL-27 cells assessed as reduction in cell viability measured after 48 hrs by MTT assay; format: functional, cell-based; conditions: CAL-27, 48 h; in short: as §2
SCC-15 = experiment: Cytotoxicity against human SCC-15 cells assessed as reduction in cell viability measured after 48 hrs by MTT assay; format: functional, cell-based; conditions: SCC-15, 48 h; in short: as §2
CAL-27 [5] = experiment: Induction of apoptosis in human CAL-27 cells assessed as increase in caspase 3 activity at 2.5 to 5 uM incubated for 24 hrs by flow cytometry; format: functional, cell-based; conditions: dose 2.5 µM
In short: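 Cal-27 cells seeded at 5 × 10^5 per well and grown 24 h at 37 °C, then exposed to two concentrations for 24 h. Cells fixed and permeabilised 30 min at 4 °C in the dark, stained 30 min with PE anti-active caspase-3 antibody, and read by flow cytometry at 488 ex/617 em.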

[6] = Cytotoxicity against human OKF-6/TERT cells assessed as reduction in cell viability measured after 48 hrs by MTT assay; format: cell-based; conditions: OKF6, 48 h; in short: as §2
[7] = Selectivity index, ratio of IC50 for human OKF-6/TERT cells to IC50 for human CAL27 cells after 48 hrs by MTT assay; format: toxicity; conditions: OKF-6/TERT cells versus CAL27 cells, read-out: Ratio IC50; in short: as §1
HEp-2 [8] = experiment: Induction of apoptosis in human Hep-2 cells at 2.5 uM incubated for 48 hrs by annexin-V FITC and PI staining based flow cytometric analysis; format: functional, cell-based
In short: (§3)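 Cells at 1 × 10^5 per mL exposed to 2.5 μM compound for 48 h at 37 °C in 5% CO2, with 10 μM staurosporine as positive control. Cells stained 5 min at room temperature with annexin V-FITC (488/530) and PI (488/575) in binding buffer; 10 000 events recorded by flow cytometry. Mean ± SD of at least three experiments; ANOVA with Bonferroni post-test.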

CAL-27 [9] = experiment: Induction of mitochondrial uncoupling in human CAL-27 cells assessed as oxygen consumption rate measured by Clark-type oxygen electrode method; conditions: Mitochondria, dose microM 10-50
In short: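 Polarographic Clark-electrode assay on 5 × 10^6 trypsinised Cal-27 cells (cultured to 80% confluence). Cells held in 0.6 mL PBS, pH 7.4, at 25 °C with 8.3 mM L-glutamine. Respiration first inhibited with 2.5 μg/mL oligomycin, then compound added at increasing concentrations. OCR compared with full uncoupling by 0.133 μM CCCP.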

HEp-2 [10] = experiment: Decrease in intracellular ATP levels in human Hep-2 cells at 10 to 50 uM incubated for 4 hrs by CellTiter-Glo luminescence assay; conditions: dose microM 10-50, time 4.0 hrs
CAL-27 [11] = experiment: Uncoupling of mitochondrial oxidative phosphorylation in human CAL-27 cells assessed as increase in oxygen consumption rate by Clark electrode based assay; conditions: Mitochondria
CAL-27 [12] = experiment: Induction of mitochondrial membrane potential loss in human CAL-27 cells at 2.5 to 30 uM by flow cytometry; conditions: dose microM 2.5-30
CAL-27 [13] = experiment: Induction of apoptosis in human CAL-27 cells at 2.5 uM incubated for 48 hrs by annexin-V FITC and PI staining based flow cytometric analysis; format: functional, cell-based; in short: as §3
HEp-2 [14] = experiment: Induction of mitochondrial membrane potential loss in human Hep-2 cells at 2.5 to 30 uM by flow cytometry; conditions: dose microM 2.5-30
CAL-27 [15] = experiment: Anticlonogenic activity against human CAL-27 cells assessed as reduction in colony formation incubated for 24 hrs followed supplementation with fresh medium without compound measured after 120 hrs by colony formation assay; format: functional, cell-based
In short: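 Cal-27 cells, 1 × 10^3 per well, grown 24 h at 37 °C in 5% CO2, then exposed 24 h to a range of concentrations. Medium then replaced with compound-free medium and growth continued 120 h. Colonies stained 30 min with crystal violet (0.5% in methanol), photographed and counted. Three independent experiments; ANOVA with Bonferroni post-test.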

CAL-27 [16] = experiment: Decrease in intracellular ATP levels in human CAL-27 cells at 10 to 50 uM incubated for 4 hrs by CellTiter-Glo luminescent assay; conditions: dose microM 10-50, time 4.0 hrs

- Activity (CAL-27 [9]): Dose-dependent effect
- Activity (CAL-27 [11]): Active
SMILES: O=C(OCCCCCCCCCC[P+](c1ccccc1)(c1ccccc1)c1ccccc1)c1ccccc1O
- selectivity ratio at 48 h ([1]; read-out: Ratio IC50): 3
- selectivity ratio at 48 h ([2]; read-out: Ratio IC50): 4
- IC50 (HEp-2 [3]): 4.28 µM
- IC50 (CAL-27 [4]): 2.3 µM
- IC50 (SCC-15): 3.2 µM
- Activity (CAL-27 [5]): Active
- IC50 [6]: 12.7 µM
- selectivity ratio at 48 h [7]: 5.5
- Activity (HEp-2 [8]): Active
- Activity (HEp-2 [10]): Active
- Activity (CAL-27 [12]): Active
- Activity (CAL-27 [13]): Active
- Activity (HEp-2 [14]): Active
- Activity (CAL-27 [15]): Dose-dependent effect

- Activity (CAL-27 [9]): Dose-dependent effect
- Activity (CAL-27 [11]): Active
SMILES: O=C(OCCCCCCCCCC[P+](c1ccccc1)(c1ccccc1)c1ccccc1)c1cc(O)c(O)c(O)c1
- selectivity ratio at 48 h ([1]; read-out: Ratio IC50): 1
- selectivity ratio at 48 h ([2]; read-out: Ratio IC50): 4.4
- IC50 (HEp-2 [3]): 12.5 µM
- IC50 (CAL-27 [4]): 3.4 µM
- IC50 (SCC-15): 3 µM
- Activity (CAL-27 [5]): Active
- IC50 [6]: 13.1 µM
- selectivity ratio at 48 h [7]: 3.8
- Activity (HEp-2 [8]): Active
- Activity (HEp-2 [10]): Active
- Activity (CAL-27 [12]): Active
- Activity (CAL-27 [13]): Active
- Activity (HEp-2 [14]): Active
- Activity (CAL-27 [15]): Dose-dependent effect

- Activity (CAL-27 [9]): Dose-dependent effect
SMILES: O=C(OCCCCCCCCCC[P+](c1ccccc1)(c1ccccc1)c1ccccc1)c1cc(O)ccc1O
- selectivity ratio at 48 h ([1]; read-out: Ratio IC50): 2.3
- selectivity ratio at 48 h ([2]; read-out: Ratio IC50): 4.9
- Activity (CAL-27 [16]): Active
- IC50 (HEp-2 [3]): 5.66 µM
- IC50 (CAL-27 [4]): 2.2 µM
- IC50 (SCC-15): 2.7 µM
- Activity (CAL-27 [5]): Active
- IC50 [6]: 13.2 µM
- selectivity ratio at 48 h [7]: 6
- Activity (HEp-2 [8]): Active
- Activity (HEp-2 [10]): Active
- Activity (CAL-27 [12]): Active
- Activity (CAL-27 [13]): Active
- Activity (HEp-2 [14]): Active
- Activity (CAL-27 [15]): Dose-dependent effect

- Activity (CAL-27 [9]): Dose-dependent effect
SMILES: O=C(OCCCCCCCCCC[P+](c1ccccc1)(c1ccccc1)c1ccccc1)c1cccc(O)c1O
- selectivity ratio at 48 h [1]: 2.3
- selectivity ratio at 48 h [2]: 4.9
- Activity (CAL-27 [16]): Active
- IC50 (HEp-2 [3]): 8.28 µM
- IC50 (CAL-27 [4]): 1.6 µM
- IC50 (SCC-15): 2.9 µM
- Activity (CAL-27 [5]): Active
- IC50 [6]: 7.5 µM
- selectivity ratio at 48 h [7]: 4.7
- Activity (HEp-2 [8]): Active
- Activity (HEp-2 [10]): Active
- Activity (CAL-27 [12]): Active
- Activity (CAL-27 [13]): Active
- Activity (HEp-2 [14]): Active
- Activity (CAL-27 [15]): Dose-dependent effect
